Reference: ChEMBL document CHEMBL1134462, “Toward a rational design of peptide inhibitors of ribonucleotide reductase: structure-function and modeling studies” (J Med Chem, 2001)
Non-standard residues stand in square brackets, D forms with d. Residues, ends and D or L forms follow the SMILES beside them. aThr = C[C@H](O)[C@H](N)C(=O)O

Assay: Relative dissociation constant evaluated against mouse Ribonucleotide Reductase (RR)
How it was run: (§1)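 Competition of free ligand with column-bound FTLDADF (Sepharose mixed ~60:40 with underivatized Sepharose) for mouse R1. mR1 (4.4 μM) premixed with ligand (typically 100 μM) in 50 mM Tris pH 8.5, 10 mM DTT, 100 μM dTTP, held 30 min on spin column, then centrifuged. Eluted R1 measured by Bradford assay, duplicates; Kd derived from elution versus no-ligand control, expressed relative to AcFTLDADF standard.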
For COc1ccc(C[C@H](NC(=O)[C@H](CC(=O)O)NC(=O)[C@H](C)NC(=O)[C@H](CC(=O)O)NC(=O)[C@H](CC(C)C)NC(=O)[C@@H](NC(=O)[C@H](Cc2ccccc2)NC(C)=O)[C@H](C)O)C(=O)O)cc1, the Relative Kd was 16.
Work on CC(C)C[C@H](NC(=O)[C@@H](NC(=O)[C@H](Cc1ccccc1)NC(=O)c1ccnc(-c2cc(C(=O)O)ccn2)c1)[C@H](C)O)C(=O)N[C@@H](CC(=O)O)C(=O)N[C@@H](C)C(=O)N[C@@H](CC(=O)O)C(=O)N[C@@H](Cc1ccccc1)C(=O)O yielded a Relative Kd of 0.6.
For CC(C)C[C@H](NC(=O)[C@@H](NC(=O)[C@H](Cc1ccccc1)NC(=O)Cc1ccccc1)[C@H](C)O)C(=O)N[C@@H](CC(=O)O)C(=O)N[C@@H](C)C(=O)N[C@@H](CC(=O)O)C(=O)N[C@@H](Cc1ccccc1)C(=O)O, the Relative Kd was 0.8.
In the case of CC(=O)N[C@@H](Cc1ccccc1)C(=O)N[C@H](C(=O)N[C@@H](CC(C)C)C(=O)N[C@@H](CC(=O)O)C(=O)N[C@@H](C)C(=O)N[C@@H](CC(=O)O)C(=O)N[C@@H](Cc1ccc([N+](=O)[O-])cc1)C(=O)O)[C@H](C)O, the Relative Kd is reported as greater than 30.
With CC(=O)N[C@@H](C)C(=O)N[C@H](C(=O)N[C@@H](CC(C)C)C(=O)N[C@@H](CC(=O)O)C(=O)N[C@@H](C)C(=O)N[C@@H](CC(=O)O)C(=O)N[C@@H](Cc1ccccc1)C(=O)O)[C@H](C)O the Relative Kd was greater than 30.
Work on CCC(=O)N[C@@H](Cc1ccccc1)C(=O)N[C@H](C(=O)N[C@@H](CC(C)C)C(=O)N[C@@H](CC(=O)O)C(=O)N[C@@H](C)C(=O)N[C@@H](CC(=O)O)C(=O)N[C@@H](Cc1ccccc1)C(=O)O)[C@H](C)O yielded a Relative Kd of 6.3.
Work on CC(=O)N[C@@H](Cc1ccccc1)C(=O)N[C@H](C(=O)N[C@@H](CC(C)C)C(=O)N[C@@H](CC(=O)O)C(=O)N[C@@H](C)C(=O)N[C@@H](CC(=O)O)C(=O)N[C@H](Cc1ccccc1)C(=O)O)[C@H](C)O yielded a Relative Kd of 8.6.
For CC(=O)N[C@@H](Cc1ccccc1)C(=O)N[C@H](C(=O)N[C@@H](CC(C)C)C(=O)N[C@@H](CC(=O)O)C(=O)N[C@@H](C)C(=O)N[C@@H](CC(=O)O)C(=O)N[C@@H](Cc1ccccc1)C(N)=O)[C@H](C)O, the Relative Kd was greater than 30.
In the case of CC(=O)N[C@@H](Cc1ccccc1)C(=O)N[C@H](C(=O)N[C@@H](CC(C)C)C(=O)N[C@@H](CC(=O)O)C(=O)N[C@@H](C)C(=O)N[C@@H](CC(=O)O)C(=O)N[C@@H](Cc1cccc(O)c1)C(=O)O)[C@H](C)O, the Relative Kd is reported as 6.3.
With CC(=O)N[C@@H](Cc1ccccc1)C(=O)N[C@H](C(=O)N[C@@H](CC(C)C)C(=O)N[C@@H](CC(=O)O)C(=O)N[C@@H](C)C(=O)N[C@@H](CC(=O)O)C(=O)N[C@@H](Cc1c[nH]cn1)C(=O)O)[C@H](C)O the Relative Kd was 29.
CC(C)C[C@H](NC(=O)[C@@H](NC(=O)[C@H](Cc1ccccc1)NC(=O)OCC1c2ccccc2-c2ccccc21)[C@H](C)O)C(=O)N[C@@H](CC(=O)O)C(=O)N[C@@H](C)C(=O)N[C@@H](CC(=O)O)C(=O)N[C@@H](Cc1ccccc1)C(=O)O gave a Relative Kd of 1.4.
COc1cccc(C[C@H](NC(=O)[C@H](CC(=O)O)NC(=O)[C@H](C)NC(=O)[C@H](CC(=O)O)NC(=O)[C@H](CC(C)C)NC(=O)[C@@H](NC(=O)[C@H](Cc2ccccc2)NC(C)=O)[C@H](C)O)C(=O)O)c1 gave a Relative Kd of 8.2.
In the case of CC(=O)N[C@@H](Cc1ccccc1)C(=O)N[C@H](C(=O)N[C@@H](CC(C)C)C(=O)N[C@@H](CC(=O)O)C(=O)N[C@@H](C)C(=O)N[C@@H](CC(=O)O)C(=O)N[C@@H](Cc1ccccc1Cl)C(=O)O)[C@H](C)O, the Relative Kd is reported as 12.
Work on CC(=O)N[C@@H](Cc1ccccc1)C(=O)N[C@H](C(=O)N[C@@H](CC(C)C)C(=O)N[C@@H](CC(=O)O)C(=O)N[C@@H](C)C(=O)N[C@@H](CC(=O)O)C(=O)N[C@@H](Cc1ccc(O)cc1)C(=O)O)[C@H](C)O yielded a Relative Kd of 24.
For CC(C)C[C@H](NC(=O)[C@@H](NC(=O)[C@H](Cc1ccccc1)NC(=O)c1ccccc1)[C@H](C)O)C(=O)N[C@@H](CC(=O)O)C(=O)N[C@@H](C)C(=O)N[C@@H](CC(=O)O)C(=O)N[C@@H](Cc1ccccc1)C(=O)O, the Relative Kd was 1.9.
In the case of CC(=O)N[C@@H](Cc1ccccc1)C(=O)N[C@H](C(=O)N[C@@H](CC(C)C)C(=O)N[C@@H](CC(=O)O)C(=O)N[C@@H](C)C(=O)N[C@@H](CC(=O)O)C(=O)N[C@@H](Cc1ccccc1)C(=O)O)[C@H](C)O, the Relative Kd is reported as 1.
For CC(=O)N[C@@H](Cc1ccccc1)C(=O)N[C@H](C(=O)N[C@@H](CC(C)C)C(=O)N[C@@H](CC(=O)O)C(=O)N[C@@H](C)C(=O)N[C@@H](CC(=O)O)C(=O)N[C@@H](Cc1ccccc1O)C(=O)O)[C@H](C)O, the Relative Kd was 26.
Molecule CC(=O)N[C@@H](Cc1ccccc1)C(=O)N[C@H](C(=O)N[C@@H](CC(C)C)C(=O)N[C@@H](CC(=O)O)C(=O)N[C@@H](C)C(=O)N[C@@H](CC(=O)O)C(=O)N[C@@H](Cc1c(F)c(F)c(F)c(F)c1F)C(=O)O)[C@H](C)O has a Relative Kd of 16.
In the case of CC(=O)N[C@@H](Cc1ccccc1)C(=O)N[C@H](C(=O)N[C@@H](CC(C)C)C(=O)N[C@@H](CC(=O)O)C(=O)N[C@@H](C)C(=O)N[C@@H](CC(=O)O)C(=O)N[C@@H](Cc1ccc(Cl)cc1)C(=O)O)[C@H](C)O, the Relative Kd is reported as 3.1.
Work on COc1ccc(CC(=O)N[C@@H](Cc2ccccc2)C(=O)N[C@H](C(=O)N[C@@H](CC(C)C)C(=O)N[C@@H](CC(=O)O)C(=O)N[C@@H](C)C(=O)N[C@@H](CC(=O)O)C(=O)N[C@@H](Cc2ccccc2)C(=O)O)[C@H](C)O)cc1 yielded a Relative Kd of 0.8.
CC(=O)N[C@H](C(=O)N[C@H](C(=O)N[C@@H](CC(C)C)C(=O)N[C@@H](CC(=O)O)C(=O)N[C@@H](C)C(=O)N[C@@H](CC(=O)O)C(=O)N[C@@H](Cc1ccccc1)C(=O)O)[C@H](C)O)C(C)C gave a Relative Kd greater than 30.
For COc1ccccc1C[C@H](NC(=O)[C@H](CC(=O)O)NC(=O)[C@H](C)NC(=O)[C@H](CC(=O)O)NC(=O)[C@H](CC(C)C)NC(=O)[C@@H](NC(=O)[C@H](Cc1ccccc1)NC(C)=O)[C@H](C)O)C(=O)O, the Relative Kd was greater than 30.
Molecule CC(=O)N[C@@H](Cc1ccccc1)C(=O)N[C@H](C(=O)N[C@@H](CC(C)C)C(=O)N[C@@H](CC(=O)O)C(=O)N[C@@H](C)C(=O)N[C@@H](CC(=O)O)C(=O)N[C@@H](Cc1ccc(N)cc1)C(=O)O)[C@H](C)O has a Relative Kd of 23.
In the case of CC(=O)N[C@@H](Cc1ccccc1)C(=O)N[C@H](C(=O)N[C@@H](CC(C)C)C(=O)N[C@@H](CC(=O)O)C(=O)N[C@@H](C)C(=O)N[C@@H](CC(=O)O)C(=O)N[C@@H](Cc1ccccc1F)C(=O)O)[C@H](C)O, the Relative Kd is reported as 2.
CC(C)C[C@H](NC(=O)[C@@H](NC(=O)[C@H](Cc1ccccc1)NC=O)[C@H](C)O)C(=O)N[C@@H](CC(=O)O)C(=O)N[C@@H](C)C(=O)N[C@@H](CC(=O)O)C(=O)N[C@@H](Cc1ccccc1)C(=O)O showed a Relative Kd of 2.4.
In the case of CC(C)C[C@H](NC(=O)[C@@H](NC(=O)[C@H](Cc1ccccc1)NC(=O)Cc1ccc([N+](=O)[O-])cc1)[C@H](C)O)C(=O)N[C@@H](CC(=O)O)C(=O)N[C@@H](C)C(=O)N[C@@H](CC(=O)O)C(=O)N[C@@H](Cc1ccccc1)C(=O)O, the Relative Kd is reported as 0.8.
In the case of CC(=O)N[C@@H](Cc1ccccc1)C(=O)N[C@H](C(=O)N[C@@H](CC(C)C)C(=O)N[C@@H](CC(=O)O)C(=O)N[C@@H](C)C(=O)N[C@@H](CC(=O)O)C(=O)N[C@@H](Cc1c[nH]c2ccccc12)C(=O)O)[C@H](C)O, the Relative Kd is reported as 10.
Molecule CC(=O)N[C@@H](Cc1ccccc1)C(=O)N[C@H](C(=O)N[C@@H](CC(C)C)C(=O)N[C@@H](CC(=O)O)C(=O)N[C@@H](C)C(=O)N[C@@H](CC(=O)O)C(=O)N[C@@H](Cc1ccc(C)cc1)C(=O)O)[C@H](C)O has a Relative Kd of 4.7.
CC(=O)N[C@@H](Cc1ccccc1)C(=O)N[C@H](C(=O)N[C@@H](CC(C)C)C(=O)N[C@@H](CC(=O)O)C(=O)N[C@@H](C)C(=O)N[C@@H](CC(=O)O)C(=O)N[C@H](C(=O)O)c1ccccc1)[C@H](C)O showed a Relative Kd of 24.
CC(=O)N[C@H](C(=O)N[C@H](C(=O)N[C@@H](CC(C)C)C(=O)N[C@@H](CC(=O)O)C(=O)N[C@@H](C)C(=O)N[C@@H](CC(=O)O)C(=O)N[C@@H](Cc1ccccc1)C(=O)O)[C@H](C)O)c1ccccc1 showed a Relative Kd of 6.6.
With CC(=O)N[C@@H](CC(C)C)C(=O)N[C@H](C(=O)N[C@@H](CC(C)C)C(=O)N[C@@H](CC(=O)O)C(=O)N[C@@H](C)C(=O)N[C@@H](CC(=O)O)C(=O)N[C@@H](Cc1ccccc1)C(=O)O)[C@H](C)O (Ac-L[aThr]LDADF-OH) the Relative Kd was greater than 30.
In the case of CCCC(=O)N[C@@H](Cc1ccccc1)C(=O)N[C@H](C(=O)N[C@@H](CC(C)C)C(=O)N[C@@H](CC(=O)O)C(=O)N[C@@H](C)C(=O)N[C@@H](CC(=O)O)C(=O)N[C@@H](Cc1ccccc1)C(=O)O)[C@H](C)O, the Relative Kd is reported as 1.
Molecule CC(=O)N[C@@H](Cc1ccccc1)C(=O)N[C@H](C(=O)N[C@@H](CC(C)C)C(=O)N[C@@H](CC(=O)O)C(=O)N[C@@H](C)C(=O)N[C@@H](CC(=O)O)C(=O)N[C@@H](CCC(N)=O)C(=O)O)[C@H](C)O has a Relative Kd greater than 30.

Assay: Relative binding affinity evaluated against mouse Ribonucleotide Reductase (RR)
How it was run: as §1
Work on CC(=O)N[C@@H](Cc1ccccc1)C(=O)N[C@H](C(=O)N[C@@H](CC(C)C)C(=O)N[C@@H](CC(=O)O)C(=O)N[C@@H](C)C(=O)N[C@@H](CC(=O)O)C(=O)N[C@@H](Cc1ccccc1)C(=O)N[C@@H](C)C(=O)N[C@@H](C)C(=O)O)[C@H](C)O (Ac-F[aThr]LDADFAA-OH) yielded a Relative Ki greater than 35.
CC(=O)N[C@@H](Cc1ccccc1)C(=O)N[C@H](C(=O)N[C@@H](CC(C)C)C(=O)N[C@@H](CC(=O)O)C(=O)N[C@@H](C)C(=O)N[C@@H](CC(=O)O)C(=O)N[C@@H](Cc1c[nH]cn1)C(=O)O)[C@H](C)O showed a Relative Ki greater than 20.
Molecule CC(=O)N[C@@H](Cc1ccc(O)cc1)C(=O)N[C@H](C(=O)N[C@@H](CC(C)C)C(=O)N[C@@H](CC(=O)O)C(=O)N[C@@H](C)C(=O)N[C@@H](CC(=O)O)C(=O)N[C@@H](Cc1ccccc1)C(=O)O)[C@H](C)O has a Relative Ki of 15.
With CC(=O)N[C@@H](Cc1ccccc1)C(=O)N[C@H](C(=O)N[C@@H](CC(C)C)C(=O)N[C@@H](CC(=O)O)C(=O)N[C@@H](C)C(=O)N[C@@H](CC(=O)O)C(=O)N[C@@H](Cc1ccccc1)C(=O)O)[C@H](C)O the Relative Ki was 1.
CC(=O)N[C@@H](Cc1ccccc1)C(=O)N[C@H](C(=O)N[C@@H](CC(C)C)C(=O)N[C@@H](CC(=O)O)C(=O)N[C@@H](C)C(=O)N[C@@H](CC(=O)O)C(=O)N[C@@H](CC(C)C)C(=O)O)[C@H](C)O (Ac-F[aThr]LDADL-OH) gave a Relative Ki greater than 35.
With CC(C)C[C@H](NC(=O)[C@@H](NC(=O)[C@@H](N)Cc1ccccc1)[C@H](C)O)C(=O)N[C@@H](CC(=O)O)C(=O)N[C@@H](C)C(=O)N[C@@H](CC(=O)O)C(=O)N[C@@H](Cc1ccccc1)C(=O)O (H-F[aThr]LDADF-OH) the Relative Ki was greater than 40.
In the case of CC(=O)N[C@@H](Cc1ccccc1)C(=O)N[C@H](C(=O)N[C@@H](CC(C)C)C(=O)N[C@@H](CC(=O)O)C(=O)N[C@@H](C)C(=O)N[C@@H](CC(=O)O)C(=O)N[C@@H](Cc1ccc(Cl)cc1)C(=O)O)[C@H](C)O, the Relative Ki is reported as 3.2.
